Assay results taken from ChEMBL document CHEMBL2040792, “New chromene scaffolds for adenosine A(2A) receptors: synthesis, pharmacology and structure-activity relationships” (Eur J Med Chem, 2012).

Target: T1, Adenosine receptor A1 (Homo sapiens) (UniProt P30542)
T1 sequence (whole entry): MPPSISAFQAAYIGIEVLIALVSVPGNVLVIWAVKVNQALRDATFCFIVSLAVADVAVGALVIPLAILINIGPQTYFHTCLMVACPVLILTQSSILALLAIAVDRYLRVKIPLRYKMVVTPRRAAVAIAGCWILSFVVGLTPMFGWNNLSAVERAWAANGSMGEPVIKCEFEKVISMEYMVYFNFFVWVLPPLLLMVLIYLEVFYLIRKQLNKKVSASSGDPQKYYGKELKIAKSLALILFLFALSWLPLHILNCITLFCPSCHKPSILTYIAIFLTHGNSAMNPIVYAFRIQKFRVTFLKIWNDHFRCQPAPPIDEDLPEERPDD
Assay: Displacement of [3H]DPCPX from human adenosine A1 receptor expressed in CHO cells at 10 uM after 60 mins by beta scintillation counting
Assay type: cell-based
Summary of the method: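 CHO-A1 membranes (15 µg protein) in Hepes/NaCl/MgCl2 buffer with adenosine deaminase, pH 7.4. Test compound at 10 µM with 2 nM [3H]DPCPX, 60 min at 25 °C, in duplicate. Nonspecific binding with 10 µM (R)-PIA. Percent inhibition read after filtration.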

Compound | inhibition
N=c1oc2ccc(Br)cc2cc1C(=O)NCCO | 26%
O=C(NC1CCCC1)c1cc2ccccc2oc1=O | 16%
COc1cccc2cc(C(=O)Nc3c(C#N)ncn3-c3ccccc3)c(=N)oc12 | 33%
COc1cccc2cc(C(=O)NCCO)c(=N)oc12 | 47%
COc1cc(Br)cc2cc(C(=O)NCCCO)c(=N)oc12 | 31%
O=C(NCCCO)c1cc2cccc(O)c2oc1=O | 18%
O=C(NCCCO)c1cc2ccccc2oc1=O | 24%
COc1cccc2cc(C(C)=O)c(=O)oc12 | 10%
CCOC(CNC(=O)c1cc2cccc(OC)c2oc1=N)OCC | 40%
O=C(NCC(O)CO)c1cc2cc(Cl)ccc2oc1=O (stereo not given) | 21%
COc1cccc2cc(C(=O)N[C@@H](CO)C(=O)O)c(=O)oc12 | 12%
COc1cccc2cc(C(=O)NCC(=O)O)c(=O)oc12 | 27%
CCC(CO)NC(=O)c1cc2cc(Br)ccc2oc1=N (stereo not given) | 20%
N=c1oc2ccc(Br)cc2cc1C(=O)NCCCO | 32%
N=c1oc2ccc(Br)cc2cc1C(=O)NC1CCCCC1 | 5%
COc1cccc2cc(C(=O)NCCO)c(=O)oc12 | 12%
COCCNC(=O)c1cc2cccc(OC)c2oc1=O | 45%
CCC(CO)NC(=O)c1cc2cccc(OC)c2oc1=N (stereo not given) | 24%

Target: T2, Adenosine receptor A2a (Homo sapiens, UniProt P29274)
Assay: Displacement of [3H]ZM241385 from human adenosine A2A receptor expressed in human HeLa cells at 10 uM after 30 mins by beta scintillation counting
Assay type: cell-based
Summary of the method: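 Single-point screen at 10 µM on HeLa-A2A membranes (10 µg protein), Tris/EDTA/MgCl2 buffer with adenosine deaminase, pH 7.4. 3 nM [3H]ZM241385, 30 min at 25 °C, in duplicate. Nonspecific binding with 50 µM NECA. Percent inhibition.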

T2 sequence (P29274 whole entry): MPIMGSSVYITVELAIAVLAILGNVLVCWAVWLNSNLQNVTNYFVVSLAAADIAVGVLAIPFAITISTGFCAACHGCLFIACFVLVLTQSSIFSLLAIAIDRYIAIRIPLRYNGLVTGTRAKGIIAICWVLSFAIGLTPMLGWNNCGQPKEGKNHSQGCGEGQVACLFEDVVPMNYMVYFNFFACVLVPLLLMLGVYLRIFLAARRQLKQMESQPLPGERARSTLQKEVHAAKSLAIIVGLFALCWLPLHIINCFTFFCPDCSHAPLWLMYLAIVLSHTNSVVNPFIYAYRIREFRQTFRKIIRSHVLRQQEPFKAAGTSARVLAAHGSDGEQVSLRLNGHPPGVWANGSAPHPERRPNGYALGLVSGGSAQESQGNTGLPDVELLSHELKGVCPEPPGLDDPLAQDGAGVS

Compound | inhibition
N=c1oc2ccc(Br)cc2cc1C(=O)NCCO | 6%
O=C(NC1CCCC1)c1cc2ccccc2oc1=O | 1%
COc1cccc2cc(C(=O)Nc3c(C#N)ncn3-c3ccccc3)c(=N)oc12 | > 70%
COc1cccc2cc(C(=O)NCCO)c(=N)oc12 | > 70%
COc1cc(Br)cc2cc(C(=O)NCCCO)c(=N)oc12 | 16%
O=C(NCCCO)c1cc2cccc(O)c2oc1=O | 1%
O=C(NCCCO)c1cc2ccccc2oc1=O | 10%
COc1cccc2cc(C(C)=O)c(=O)oc12 | 1%
CCOC(CNC(=O)c1cc2cccc(OC)c2oc1=N)OCC | > 70%
O=C(NCC(O)CO)c1cc2cc(Cl)ccc2oc1=O (stereo not given) | 2%
COc1cccc2cc(C(=O)N[C@@H](CO)C(=O)O)c(=O)oc12 | 6%
COc1cccc2cc(C(=O)NCC(=O)O)c(=O)oc12 | 13%
CCC(CO)NC(=O)c1cc2cc(Br)ccc2oc1=N (stereo not given) | 3%
N=c1oc2ccc(Br)cc2cc1C(=O)NCCCO | 14%
N=c1oc2ccc(Br)cc2cc1C(=O)NC1CCCCC1 | 1%
COc1cccc2cc(C(=O)NCCO)c(=O)oc12 | 1%
COCCNC(=O)c1cc2cccc(OC)c2oc1=O | 65%
CCC(CO)NC(=O)c1cc2cccc(OC)c2oc1=N (stereo not given) | 66%

Target: T2, Adenosine receptor A2a
Assay: Displacement of [3H]ZM241385 from human adenosine A2A receptor expressed in human HeLa cells after 30 mins by beta scintillation counting
Assay type: cell-based
Summary of the method: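 HeLa-A2A membranes (10 µg protein) in 50 mM Tris-HCl, 1 mM EDTA, 10 mM MgCl2, 2 UI/mL adenosine deaminase, pH 7.4, with 3 nM [3H]ZM241385. Nonspecific binding with 50 µM NECA. Incubated 30 min at 25 °C, in duplicate. Six concentrations (10 nM-100 µM); IC50 by nonlinear regression, converted to Ki by Cheng-Prusoff.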

Compound | Ki
COc1cccc2cc(C(=O)Nc3c(C#N)ncn3-c3ccccc3)c(=N)oc12 | 1000 nM
COc1cccc2cc(C(=O)NCCO)c(=N)oc12 | 1000 nM
CCOC(CNC(=O)c1cc2cccc(OC)c2oc1=N)OCC | 1580 nM

Target: T3, Adenosine receptor A2b (Homo sapiens) (UniProt P29275)
T3 sequence (whole entry): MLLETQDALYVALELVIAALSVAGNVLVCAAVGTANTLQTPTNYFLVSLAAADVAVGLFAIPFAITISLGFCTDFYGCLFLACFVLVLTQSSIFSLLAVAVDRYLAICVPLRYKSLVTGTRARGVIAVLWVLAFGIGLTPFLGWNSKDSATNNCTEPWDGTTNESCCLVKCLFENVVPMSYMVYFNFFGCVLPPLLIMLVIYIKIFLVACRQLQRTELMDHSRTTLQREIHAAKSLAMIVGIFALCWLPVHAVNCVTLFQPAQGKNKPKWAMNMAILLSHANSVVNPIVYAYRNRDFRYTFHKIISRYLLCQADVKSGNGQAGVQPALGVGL
Assay: Displacement of [3H]DPCPX from human adenosine A2B receptor expressed in HEK293 cells at 10 uM after 30 mins by beta scintillation counting
Assay type: cell-based
Summary of the method: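 Percent inhibition at 10 µM in HEK-293-A2B membranes (18 µg protein), pH 6.5 Tris buffer with benzamidine, bacitracin and adenosine deaminase. 35 nM [3H]DPCPX, 30 min at 25 °C, in duplicate. Nonspecific binding with 400 µM NECA.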

Compound | inhibition
N=c1oc2ccc(Br)cc2cc1C(=O)NCCO | 15%
O=C(NC1CCCC1)c1cc2ccccc2oc1=O | 18%
COc1cccc2cc(C(=O)Nc3c(C#N)ncn3-c3ccccc3)c(=N)oc12 | 9%
COc1cccc2cc(C(=O)NCCO)c(=N)oc12 | 65%
COc1cc(Br)cc2cc(C(=O)NCCCO)c(=N)oc12 | 30%
O=C(NCCCO)c1cc2cccc(O)c2oc1=O | 24%
O=C(NCCCO)c1cc2ccccc2oc1=O | 19%
COc1cccc2cc(C(C)=O)c(=O)oc12 | 15%
CCOC(CNC(=O)c1cc2cccc(OC)c2oc1=N)OCC | 51%
O=C(NCC(O)CO)c1cc2cc(Cl)ccc2oc1=O (stereo not given) | 23%
COc1cccc2cc(C(=O)N[C@@H](CO)C(=O)O)c(=O)oc12 | 24%
COc1cccc2cc(C(=O)NCC(=O)O)c(=O)oc12 | 35%
CCC(CO)NC(=O)c1cc2cc(Br)ccc2oc1=N (stereo not given) | 4%
N=c1oc2ccc(Br)cc2cc1C(=O)NCCCO | 25%
N=c1oc2ccc(Br)cc2cc1C(=O)NC1CCCCC1 | 10%
COc1cccc2cc(C(=O)NCCO)c(=O)oc12 | 7%
COCCNC(=O)c1cc2cccc(OC)c2oc1=O | 18%
CCC(CO)NC(=O)c1cc2cccc(OC)c2oc1=N (stereo not given) | 39%

Target: T4, Adenosine receptor A3 (Homo sapiens) (UniProt P0DMS8)
T4 sequence (whole entry): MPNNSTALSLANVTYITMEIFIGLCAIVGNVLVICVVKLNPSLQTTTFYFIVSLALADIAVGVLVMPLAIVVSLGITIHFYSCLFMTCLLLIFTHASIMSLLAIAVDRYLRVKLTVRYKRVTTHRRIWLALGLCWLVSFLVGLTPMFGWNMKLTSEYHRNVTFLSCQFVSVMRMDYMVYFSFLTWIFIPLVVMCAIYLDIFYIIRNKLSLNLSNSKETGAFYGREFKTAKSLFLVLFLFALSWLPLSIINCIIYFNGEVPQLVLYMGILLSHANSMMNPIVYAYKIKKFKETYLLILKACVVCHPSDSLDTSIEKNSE
Assay: Displacement of [3H]NECA from human adenosine A3 receptor expressed in human HeLa cells at 10 uM after 180 mins by beta scintillation counting
Assay type: cell-based
Summary of the method: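 HeLa-A3 membranes (90 µg protein) in 50 mM Tris-HCl, 1 mM EDTA, 5 mM MgCl2, 2 UI/mL adenosine deaminase, pH 7.4. Test compound at 10 µM with 30 nM [3H]NECA, 180 min at 25 °C, in triplicate. Nonspecific binding with 100 µM (R)-PIA. Percent inhibition read after GF/B filtration.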

Compound | inhibition
N=c1oc2ccc(Br)cc2cc1C(=O)NCCO | 0%
O=C(NC1CCCC1)c1cc2ccccc2oc1=O | 20%
COc1cccc2cc(C(=O)Nc3c(C#N)ncn3-c3ccccc3)c(=N)oc12 | 40%
COc1cccc2cc(C(=O)NCCO)c(=N)oc12 | 23%
COc1cc(Br)cc2cc(C(=O)NCCCO)c(=N)oc12 | 23%
O=C(NCCCO)c1cc2cccc(O)c2oc1=O | 8%
O=C(NCCCO)c1cc2ccccc2oc1=O | 6%
COc1cccc2cc(C(C)=O)c(=O)oc12 | 1%
CCOC(CNC(=O)c1cc2cccc(OC)c2oc1=N)OCC | 15%
O=C(NCC(O)CO)c1cc2cc(Cl)ccc2oc1=O (stereo not given) | 1%
COc1cccc2cc(C(=O)N[C@@H](CO)C(=O)O)c(=O)oc12 | 3%
COc1cccc2cc(C(=O)NCC(=O)O)c(=O)oc12 | 15%
CCC(CO)NC(=O)c1cc2cc(Br)ccc2oc1=N (stereo not given) | 24%
N=c1oc2ccc(Br)cc2cc1C(=O)NCCCO | 17%
N=c1oc2ccc(Br)cc2cc1C(=O)NC1CCCCC1 | 8%
COc1cccc2cc(C(=O)NCCO)c(=O)oc12 | 1%
COCCNC(=O)c1cc2cccc(OC)c2oc1=O | 0%
CCC(CO)NC(=O)c1cc2cccc(OC)c2oc1=N (stereo not given) | 6%
